Results pooled from the literature.
Each line is one published result; the experiments were not run side by side. ≈ marks a conversion by molar mass, not a printed value.

`N#Cc1ccc(C[C@H](Nc2c(Nc3ccc(Br)cc3)c(=O)c2=O)C(=O)N2CCc3ccccc32)cc1` gave a kinetic solubility of 9.2 µM (≈ 4.98 µg/mL) (aqueous buffer; 2 h; pH 7.4; 37 °C).
For `CNS(=O)(=O)c1ccc(Nc2ncc(C(F)(F)F)c([C@H]3CC[C@@](C)(O)CC3)n2)c(C)c1`, the solubility was 128 µM (FaSSIF; 2 h).
`CCCCCCCCCCCCCCCC(=O)NCCOC(=O)C[C@@H](CN)CC(C)C` gave a thermodynamic solubility of 3460 µg/mL (water; 12 h; 37 °C).
The thermodynamic solubility of `CN1CCN(c2cccc(-c3ccc4ncnc(Nc5ccc(Cl)c(Cl)c5)c4c3)c2)CC1` is reported as < 1.7 µM (aqueous buffer; pH 7.4; 25 °C).
`N#Cc1ccc(C[C@H](Nc2nnc(-c3ccc(F)cc3)s2)C(=O)N2CCc3ccccc32)cc1` has a kinetic solubility of 4.5 µM (≈ 2.11 µg/mL) (aqueous buffer; 2 h; pH 7.4; 37 °C).
`CO[C@H]1C[C@@H]2CC[C@@H](C)[C@@](O)(O2)C(=O)C(=O)N2CCCC[C@H]2C(=O)O[C@H]([C@H](C)C[C@@H]2CC[C@@H](O)[C@H](OC)C2)CC(=O)[C@H](C)/C=C(\C)[C@@H](O)[C@@H](OC)C(=O)[C@H](C)C[C@H](C)/C=C/C=C/C=C/1C` has a thermodynamic solubility of 6 µM (aqueous buffer; 18 h; pH 7.4).
With `Cc1ccc(-c2nnc(N[C@@H](Cc3ccc(C#N)cc3)C(=O)N3CCc4ccccc43)o2)cc1` the kinetic solubility was 5.4 µM (≈ 2.43 µg/mL) (aqueous buffer; 2 h; pH 7.4; 37 °C).
`Fc1ccccc1Nc1nc(-c2ccncc2)nc2c1CNCC2` has a thermodynamic solubility of 596 µM (PBS; 24 h; pH 7.4).
`O=[N+]([O-])c1ccc(Nc2ncnc3ccc(-c4cccc(N5CCOCC5)c4)cc23)cc1C(F)(F)F` gave a thermodynamic solubility of < 0.4 µM (aqueous buffer; pH 7.4; 25 °C).
`N#Cc1ccc(C[C@H](Nc2c(Nc3ccc(F)cc3)c(=O)c2=O)C(=O)N2CCc3ccccc32)cc1` has a kinetic solubility of 11.8 µM (≈ 5.67 µg/mL) (aqueous buffer; 2 h; pH 7.4; 37 °C).
With `CCCCCCCCCCCCCCCC(=O)NCCO` the thermodynamic solubility was < 16 µg/mL (water; 12 h; 37 °C).
`N#Cc1ccc(C[C@H](NC(=O)c2cc3cc(F)ccc3[nH]2)C(=O)N2CCc3ccccc32)cc1` has a kinetic solubility of 1 µM (≈ 0.452 µg/mL) (aqueous buffer; 2 h; pH 7.4; 37 °C).
The kinetic solubility of `CCN(CC)CCNC(=O)c1cc(S(C)(=O)=O)cnc1OC` is reported as 393 µM (≈ 129 µg/mL) (PBS; 2 h; pH 7.4; 25 °C).
The solubility of `Cc1ccccc1CN1C(=O)C2=C(CCN(Cc3ccccc3)C2)N2CCN=C12` is reported as 98.6 mg/mL (shake flask; aqueous buffer; pH 4.5).
The thermodynamic solubility of `C=CCn1c(=O)c2cnc(Nc3ccc(N4CCN(C)CC4)cc3)nc2n1-c1ccc2c(n1)[C@@](O)(CC)CC2` is reported as 2130 µM (PBS; pH 7.4).
The kinetic solubility of `Cc1nccn1CC1CCc2c(c3ccccc3n2C)C1=O` (stereo not shown) is reported as 110 µM (≈ 32.3 µg/mL) (PBS; 2 h; pH 7.4; 25 °C).
